CSC inhib – cancer stem cell viability inhibitors, primary screen, luminescence. cancer stem cell-like cells viability. inhibition, % at 7.5 µM. 300,000 tested, 1.1% active. AID 2717, 2010; in the data active means inhibition above about 75%; tested in HMLE shEcad cells
Mdm2 MdmX PPI – inhibitors of human Mdm2-MdmX association, primary screen, cell-based, luminescence, split luciferase, SaOS-2, uHTS | 330,000 tested, 3% active | inhibition, % at 8 µM | SaOS-2 split-luciferase Mdm2/MdmX complementation | Protein Mdm4 (Homo sapiens) + E3 ubiquitin-protein ligase Mdm2 (Homo sapiens), …;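 active means inhibition of at least 50% at 8 µM in the primary screen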
Target sequence (O15151 whole entry, looked up): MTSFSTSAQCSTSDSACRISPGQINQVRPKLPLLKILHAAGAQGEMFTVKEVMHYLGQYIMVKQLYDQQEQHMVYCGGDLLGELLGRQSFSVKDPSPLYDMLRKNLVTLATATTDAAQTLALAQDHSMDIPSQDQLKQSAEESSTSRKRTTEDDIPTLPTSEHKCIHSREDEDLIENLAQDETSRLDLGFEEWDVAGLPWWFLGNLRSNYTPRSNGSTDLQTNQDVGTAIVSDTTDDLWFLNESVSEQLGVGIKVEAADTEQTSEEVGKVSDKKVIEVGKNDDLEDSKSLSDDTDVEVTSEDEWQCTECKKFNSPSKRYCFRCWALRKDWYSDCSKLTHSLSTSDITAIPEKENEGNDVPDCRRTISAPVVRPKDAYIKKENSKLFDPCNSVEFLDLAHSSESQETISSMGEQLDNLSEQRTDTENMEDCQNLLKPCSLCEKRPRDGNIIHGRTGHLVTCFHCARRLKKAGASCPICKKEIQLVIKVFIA
Target sequence (Q00987 whole entry, looked up): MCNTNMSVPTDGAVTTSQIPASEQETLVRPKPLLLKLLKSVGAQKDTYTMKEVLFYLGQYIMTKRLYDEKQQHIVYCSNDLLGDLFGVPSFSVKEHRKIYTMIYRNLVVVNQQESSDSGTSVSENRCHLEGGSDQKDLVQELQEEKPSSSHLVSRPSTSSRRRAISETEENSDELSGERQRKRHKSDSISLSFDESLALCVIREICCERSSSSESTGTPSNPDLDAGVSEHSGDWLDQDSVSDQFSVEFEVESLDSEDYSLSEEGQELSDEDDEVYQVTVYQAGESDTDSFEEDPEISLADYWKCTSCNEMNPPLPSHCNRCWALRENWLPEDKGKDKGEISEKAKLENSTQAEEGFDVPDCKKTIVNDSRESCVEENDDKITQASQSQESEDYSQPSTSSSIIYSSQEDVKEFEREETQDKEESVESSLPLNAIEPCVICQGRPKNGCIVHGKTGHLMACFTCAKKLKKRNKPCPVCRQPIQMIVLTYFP
CHOP UPR activ – activators of apoptotic CHOP UPR arm, primary screen, cell-based, CHO-CHOP luciferase reporter, luminescence, uHTS. UPR activation; percent of tunicamycin response over DMSO baseline. activation, % at 10 µM. 330,000 tested, 0.34% active;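 active means at 10 µM dose, activation of 40% or more, normalized to positive control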
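Evaluation: % reporter activation, DMSO baseline versus tunicamycin full activation; System: CHO-CHOP luciferase reporter cell line; Input: 500 cells/well; Incubation: 6 h compound treatment, 37 °C; Measured by: Steady-Glo luciferase luminescence; Dosing: one dose, 10 µM in 0.5% DMSO; Buffer or medium: F12 medium, 10% FBS; Benchmarks: positive tunicamycin 10 µg/mL, negative DMSO alone.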
SKKanGAS inh – S. pyogenes SKKanGAS growth inhibitors in kanamycin, primary screen, streptokinase expression inhibitor project, SKKanGAS strain, BacTiter-Glo luminescence. 6 h. inhibition, % at 7.5 µM. 300,000 tested, 1.3% active. AID 1662, 2009;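 active means mean replicate score, as percent of positive control median, at least 50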;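 further: strain carries kanamycin resistance gene driven by streptokinase promoter and grows in 40 µg/ml kanamycin; loss of luminescence reflects streptokinase promoter inhibition or plain growth inhibition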
XBP1 UPR activ – activators of adaptive XBP1 UPR arm, primary screen, cell-based, CHO-XBP1 luciferase reporter, luminescence, uHTS. activation, % at 20 µM. AID 463104, 2010. 330,000 tested, 0.33% active. IRE1-XBP1 UPR activation; percent of tunicamycin response, DMSO as zero;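 active means versus positive control, 20 µM dose yields 30% or more activation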
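Test system: CHO-XBP1 luciferase reporter cells | Buffer or medium: Serum-containing F12 medium, 10% FBS | Schedule: 6 h compound exposure at 37 °C, 5% CO2 | Detection: Steady-Glo luciferase glow luminescence, 10 min after reagent addition | Read-out basis: Activation, % of tunicamycin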
Beta apoptosis – inhibitors of cytokine-induced beta cell apoptosis, primary screen, luminescence. INS-1E cytokine-induced death, ATP luminescence, 48 h; percent of positive-control rescue, neutral wells zero. protection from apoptosis, % (concentration not given with the values). 300,000 tested, 0.8% active. AID 435005, 2010;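 active means Every replicate reaches about 75%, or at least half do and their mean reaches it too, limit read from the data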;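 further: higher means more ATP so stronger rescue from cytokine killing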
Mdm2 MdmX conf – Mdm2-MdmX complex disruptors, retested hits, confirmation, luminescence, single concentration; 10,000 tested, 55% active; Mdm2-MdmX binding, luminescent assay; AID 489028, 2010; shares compounds with Mdm2 MdmX PPI; inhibition, % at 8 µM; in the data active means inhibition above about 40%
FLuc counter – full-length luciferase signal inhibition, confirmation, counter-screen for Mdm2/MdmX interaction inhibitor project, cell-based, single concentration, SaOS-2. shares compounds with Mdm2 MdmX PPI. SaOS-2 full-length luciferase counterscreen, luminescence. inhibition, % at 8 µM. 6,200 tested, 77% active. AID 504607, 2011;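 active means mean inhibition at 8 µM reaching about 37%, which flags the compound as non-specific, limit read from the data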;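 further: p53-null SaOS-2 cells with luciferase driven by a doxycycline-inducible promoter; compound on cells about two nights before reading with doxycycline added after day one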
Large screens that a line does not name were inactive (follow-up assays come after a bar, where shown). Most compounds without a hit are left out; they make up all but 4.8% or so of the library.

Cc1ccc([N+](=O)[O-])cc1NC(=O)Nc1cccc(F)c1	Mdm2 MdmX PPI 59.1 (no result: CSC inhib, Beta apoptosis) | Mdm2 MdmX conf inactive
COc1cc(NC(=O)c2cc(-c3ccccc3Cl)on2)cc(OC)c1OC	Mdm2 MdmX PPI 65 | Mdm2 MdmX conf 54 | FLuc counter 52
CC(=O)c1c(C)[nH]c(C(=O)OCC(=O)Nc2ccc(C)cc2[N+](=O)[O-])c1C	Mdm2 MdmX PPI 51, Beta apoptosis 123 | Mdm2 MdmX conf inactive | FLuc counter 58
CCCc1cc(-c2nc(N)ncc2-c2csc(C)n2)c(O)cc1OC	none
COc1ccc(C(NC(=O)c2cccnc2)c2cc(Cl)c3cccnc3c2O)cc1OC (stereo not drawn)	Mdm2 MdmX PPI 75, Beta apoptosis 91 (no result: CSC inhib) | Mdm2 MdmX conf 78 | FLuc counter inactive
CCOC(=O)c1c(C)[nH]c(C(=O)OCC(=O)Nc2sccc2C(N)=O)c1C	Mdm2 MdmX PPI 56.3 | Mdm2 MdmX conf 59.2 | FLuc counter 65.7
COc1ccc(CC(=O)Nc2ccc(/C(C)=N/NC(=O)c3cccc([N+](=O)[O-])c3)cc2)cc1	Mdm2 MdmX PPI 57.0 | Mdm2 MdmX conf inactive
Cc1onc(-c2ccc(Cl)cc2)c1-c1ccnn1S(=O)(=O)c1cccc(C(F)(F)F)c1	none
O=C(NNC(=O)C1CC(=O)N(Cc2ccccc2)C1)c1ccc(Br)cc1 (stereo not drawn)	none
CC(=O)c1cccc(NS(=O)(=O)c2ccc(N/C=C\C(=O)c3ccc(C)cc3)cc2)c1	none
CC1CC(N(C(=O)c2ccc(Cl)cc2)c2ccccc2)c2ccccc2N1C(=O)c1ccco1 (stereo not drawn)	Mdm2 MdmX PPI 50 | Mdm2 MdmX conf inactive
COc1cc(NC(=S)NC(=O)c2ccc(C(C)(C)C)cc2)ccc1NC(=O)c1cccs1	Mdm2 MdmX PPI 89.7 | Mdm2 MdmX conf 68.1 | FLuc counter inactive
COc1ccc(C/C(N)=N/OC(=O)c2cccc([N+](=O)[O-])c2)cc1	none
Cc1nc(C(=O)NCCO)cc2c1[nH]c1ccccc12	none
COc1ccc(N(C(=O)c2ccn[nH]2)C(C(=O)NC2CCCC2)c2ccc(F)cc2)cc1 (stereo not drawn)	none
CCN(CC)S(=O)(=O)c1cccc(C(=O)N/N=C/c2ccc(O)c(O)c2O)c1	none (no result: Mdm2 MdmX PPI, CHOP UPR activ, SKKanGAS inh, XBP1 UPR activ)
O=C(CCl)Nc1cc2[nH]c(=O)[nH]c2cc1Br	Mdm2 MdmX PPI 94 | Mdm2 MdmX conf 74 | FLuc counter 60
COC(=O)/C(C#N)=C\c1c(OC)[nH]c2ccccc12	none
CC(C)C(=O)N[C@H]1CCC2C3CC=C4C[C@@H](O)CC[C@]4(C)C3CC[C@@]21C (stereo partly drawn)	none (no result: SKKanGAS inh)
Cc1c(C(=O)Nc2ccccc2N2CCN(C)CC2)oc2ccc(F)cc12	none (no result: CSC inhib, SKKanGAS inh, Beta apoptosis)
CCN(CC(=O)NC1CCS(=O)(=O)C1)S(=O)(=O)c1ccc(Br)cc1 (stereo not drawn)	none (no result: SKKanGAS inh)
Cc1cc(/C=C2\Sc3ccccc3N2C)cc(C)[n+]1CC1CCCO1 (stereo not drawn)	Mdm2 MdmX PPI 87 (no result: CSC inhib, SKKanGAS inh, Beta apoptosis) | Mdm2 MdmX conf 90 | FLuc counter inactive
Cc1ccccc1OCC(=O)NNC(=O)Cn1[nH]c(=O)c2ccccc2c1=O	none (no result: SKKanGAS inh)
CCn1c(C)cc(C(=O)CN2C(=O)c3ccccc3S2(=O)=O)c1C	Mdm2 MdmX PPI 88.2 (no result: SKKanGAS inh) | Mdm2 MdmX conf 81.3 | FLuc counter inactive
Cc1ccc(NC2CC(C)NC(=S)N2)cc1 (stereo not drawn)	none
Cc1ccc(OCCC(=O)NNC(=O)c2ccccc2F)cc1	none (no result: CSC inhib, SKKanGAS inh)
CCOc1cc(CNCCCN2CCOCC2)cc(Br)c1OCC(=O)Nc1cccc(C(F)(F)F)c1	Mdm2 MdmX PPI 98 | Mdm2 MdmX conf 71 | FLuc counter 45
Cc1ccc(CNC(=O)CSc2nnc3n2CCCCC3)cc1	none (no result: SKKanGAS inh)
CC(C)(C)n1nc(-c2ccc(Cl)cc2)c2c(N)ncnc21	Mdm2 MdmX PPI 81 | Mdm2 MdmX conf 63 | FLuc counter 38
COc1cc(/C=N/NC(=O)Cn2nc([N+](=O)[O-])cc2C)cc(Br)c1OCc1ccccc1	none
N=c1n(CC(=O)c2cccc([N+](=O)[O-])c2)c2ccccc2n1Cc1ccccc1	Mdm2 MdmX PPI 92 | Mdm2 MdmX conf inactive
Cc1csc(N2CCCC2c2nc3cc(Cl)c(N4CCCCC4)cc3n2CCCO)n1 (stereo not drawn)	none
COc1cc(/C=C2\SC(=O)N(CCNC(=O)c3sc4cc(F)ccc4c3Cl)C2=O)cc(OC)c1OC	Mdm2 MdmX PPI 54 | Mdm2 MdmX conf inactive
O=C(COc1ccccc1)Nc1ccncc1Cl	none
CNc1c(NC(=O)C2CCC(C)CC2)c(=O)oc2ccccc12 (stereo not drawn)	none
COc1ccc2c(C(=O)NCc3ccc4c(c3)OCO4)c(-c3ccc(S(C)(=O)=O)cc3)sc2c1	Mdm2 MdmX PPI 84.4, Beta apoptosis inconclusive (no result: CSC inhib, SKKanGAS inh) | Mdm2 MdmX conf inactive
Cc1ccc(S(=O)(=O)N2CCN(c3ccc(C(F)(F)F)cc3[N+](=O)[O-])CC2)cc1	none (no result: CSC inhib, Beta apoptosis)
COc1cccc(CN2CC(C(=O)NCCN3CCOC3=O)CCC2=O)c1 (stereo not drawn)	none
CN(CC(=O)NCCc1ccc(S(N)(=O)=O)cc1)CC(=O)Nc1cccc(F)c1	none (no result: CSC inhib, SKKanGAS inh, Beta apoptosis)
Cc1nc(N2CCN(c3ccccn3)CC2)c2c(C)c(C(=O)Nc3c(C)cc(Br)cc3C)sc2n1	Mdm2 MdmX PPI 59.1 | Mdm2 MdmX conf inactive
Cc1ccc(-n2[nH]c(C)c(/C=N/NC(=O)c3ccc([N+](=O)[O-])cc3)c2=O)c(C)c1	Mdm2 MdmX PPI 53.1 (no result: Beta apoptosis) | Mdm2 MdmX conf inactive
CN1CCN(c2ccc(Cl)cc2NC(=O)/C=C/c2ccc(F)cc2)CC1	Mdm2 MdmX PPI 51.6 | Mdm2 MdmX conf inactive
O=C(CC(=O)N/N=C/c1ccc(C(=O)O)cc1)NCCc1ccccc1	none
Cc1nc(N2CCN(c3ccccn3)CC2)c2c(C)c(C(=O)Nc3c(F)cc(F)cc3Br)sc2n1	none
O=C(NC(Cc1c[nH]c2ccccc12)C(=O)Nc1ccc(OC(F)(F)F)cc1)c1cccs1 (stereo not drawn)	Mdm2 MdmX PPI 93 | Mdm2 MdmX conf 94 | FLuc counter inactive
Cc1cc(Cl)c2oc(C(=O)N3CCN(c4ccncc4)CC3)c(C)c2c1	CSC inhib 83, Mdm2 MdmX PPI 90 | Mdm2 MdmX conf 51 | FLuc counter 57

Screens from PubChem.
